Experimental data from publication PMC6146057 (ACS chemical neuroscience, 2018).
Residue numbers refer to the chain shown, from its start.

How the values were obtained:
[1] = Rat brain:plasma distribution; assay type: in vivo; details: male, Sprague-Dawley, brain and plasma, intravenous
How it was run: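 Dual-cannulated male Sprague–Dawley rats received a cassette IV dose of 0.2–0.25 mg/kg per compound via the jugular vein. The vehicle was about 10% ethanol, 40% PEG400 and 50% DMSO. Carotid blood and brain were collected at 0.25 h. Brains were rinsed in PBS, snap frozen and bead-homogenised, and plasma and brain were analysed by LC/MS/MS.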

[2] = Cynomolgus monkey IV/PO PK study; assay type: in vivo
How it was run: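 Male cynomolgus monkeys (n = 3) received a single IV bolus of 1 mg/kg in ethanol:PEG400:saline (10:60:30, v/v/v) and a single oral dose of 3 mg/kg in 30% aqueous Captisol. Plasma PK parameters were calculated by noncompartmental analysis.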

human M2–M5 = assay: Calcium mobilization selectivity, human M2–M5; assay type: cell-based; details: Figure 4A
How it was run: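 Muscarinic receptor-expressing CHO cells were plated at 20,000 cells/well in medium without G418 the day before. They were loaded with 1.15 μM Fluo-4 AM for 45 min at 37 °C in HBSS with 20 mM HEPES and 2.5 mM probenecid. Test compound (10-point 1:3 series, top final 30 μM) was added for 2.5 min, then EC20 ACh for 1 min. Calcium flux was fitted with a four-parameter logistic curve.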

[3] = Plasma protein binding by equilibrium dialysis, cyno; assay type: in vitro ADME; details: cynomolgus monkey, pH 7.4
How it was run: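 Plasma spiked with test article was dialysed against 25 mM phosphate buffer, pH 7.4, by equilibrium dialysis for 4 h at 37 °C with shaking. Aliquots from each chamber were matrix-matched, extracted with ice-cold acetonitrile, centrifuged and quantified by LC/MS/MS.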

rats [4] = assay: Contextual fear conditioning, risperidone-induced deficit; assay type: in vivo, rat; details: 10 mg/kg VU0486846 coadministered with 3 mg/kg risperidone
mice = assay: Modified Irwin Toxicology Battery in mice; assay type: in vivo, mouse; details: 100 mg/kg i.p.
nonhuman primate (NHP) = assay: Nonhuman primate adverse effect assessment; assay type: in vivo
M1 = target: T1, M1 (Homo sapiens, UniProt P11229); assay: M1 PAM potency at increasing ACh concentration; assay type: cell-based; details: for EC50: M1 PAM potency
T1 sequence (P11229 1-460): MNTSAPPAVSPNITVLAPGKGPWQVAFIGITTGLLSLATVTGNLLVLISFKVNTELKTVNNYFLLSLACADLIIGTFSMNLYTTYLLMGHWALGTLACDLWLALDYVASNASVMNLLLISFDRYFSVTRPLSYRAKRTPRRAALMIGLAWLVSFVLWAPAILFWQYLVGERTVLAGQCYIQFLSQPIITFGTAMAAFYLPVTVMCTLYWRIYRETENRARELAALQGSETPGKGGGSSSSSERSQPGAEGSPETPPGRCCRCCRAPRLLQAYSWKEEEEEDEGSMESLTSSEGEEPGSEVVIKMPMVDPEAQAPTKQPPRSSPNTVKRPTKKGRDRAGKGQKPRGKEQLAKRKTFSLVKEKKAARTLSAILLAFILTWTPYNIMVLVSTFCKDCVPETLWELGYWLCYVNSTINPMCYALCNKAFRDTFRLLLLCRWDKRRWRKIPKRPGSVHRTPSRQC

mouse M1 = target: T2, mouse M1 (Mus musculus, UniProt P12657); assay: Calcium mobilization assay, mouse M1 cell line with low expression; assay type: cell-based
T2 sequence (P12657 1-460): T1 sequence (P11229 1-460) with A5V, T254S, R320K, A337G, I413V

rats [5] = assay: Modified Irwin Toxicology Battery in rats; assay type: in vivo, rat; details: 56.6 mg/kg i.p.
How it was run: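 Rats received vehicle or test compound at 56.6 mg/kg i.p. in 10% Tween 80 (2 mL/kg; n = 3) after baseline assessment. A blinded observer scored autonomic and somatomotor parameters at 15, 30, 60, 180 and […].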

[6] = male, cynomolgus monkey, plasma, intravenous, 1 mg/kg
[7] = ACh concentration increased to EC70

For O=C(N[C@H]1CCCC[C@@H]1O)[C@H]1CN(Cc2ccc(-n3cccn3)cc2)c2ccccc2O1 [VU0486846, (2R)-N-[(1S,2S)-2-Hydroxycyclohexyl]-4-[(4-pyrazol-1-ylphenyl)-methyl]-2,3-dihydro-1,4-benzoxazine-2-carboxamide], the Kp at 0.25 h [1] was 0.18, the Kp uu at 0.25 h [1] was 0.05 and the “Adverse events or cholinergic side effects in PK study” value ([2]; cynomolgus monkey PK study) was “No adverse events or cholinergic side effects”. For the same compound, the half-life ([2]; male, cynomolgus monkey, plasma, 1 mg/kg) was 4.2 h, the Vd [2, 6] was 1 L/kg and the clearance [2, 6] was 18 mL/min/kg. For the same compound, the bioavailability ([2]; male, cynomolgus monkey, plasma, po, 3 mg/kg) was 37%, the “Activity at human M2–M5 (selectivity)” value (human M2–M5) was “highly selective” and the “Activity at human M2–M5 (selectivity)” value (human M2–M5; listed as 16) was “inactive”. The fraction unbound at 4 h [3] was 0.016, the Conditioned freezing (rats [4]) was “restored conditioned freezing to vehicle-treated control levels” and the free brain levels (mice) was 342 nM. For the same compound, the free plasma levels (mice) was 2000 nM, the total brain levels (mice) was 12.2 µM and the total plasma levels (mice) was 18.2 µM. For the same compound, the “Cholinergic side effects or adverse effects” value (mice; 3 h evaluation period) was “did not produce any cholinergic side effects or pronounced adverse effects”, the total plasma levels (nonhuman primate (NHP)) was ~ 2 μM and the Adverse effects (nonhuman primate (NHP); at achieved plasma levels) was “without any adverse effects”. The “M1 PAM efficacy, % ACh Max” value (M1; [7]) was 90 ± 1 % ACh Max, the EC50 (M1; [7]) was 68 ± 11 nM and the EC50 (M1; very low level of ACh (~EC9)) was 430 ± 120 nM. The “M1 PAM efficacy, % ACh Max” value (M1; very low level of ACh (~EC9)) was 84 ± 2 % ACh Max, the EC50 (mouse M1; M1 PAM EC50, mouse M1 cell line) was 600 nM and the EC50 (mouse M1; M1 PAM pEC50, mouse M1 cell line) was 562 nM. The “M1 PAM efficacy, % ACh Max” value (mouse M1; mouse M1 cell line) was 77 ± 4 % ACh Max, the “M1 agonism, % ACh Max” value (mouse M1; mouse M1 cell line, compound alone) was 9 ± 1 % ACh Max and the free brain levels (rats [5]) was 32 nM. The “free terminal plasma exposure” value (rats [5]) was 489 nM, the total brain levels (rats [5]) was 1.15 µM and the “total terminal plasma exposure” value (rats [5]) was 4.4 µM. The “Cholinergic side effects or adverse effects” value (rats [5]; 3 h evaluation period) was “did not produce any cholinergic side effects or pronounced adverse effects”.
